Data from ChEMBL document CHEMBL1151198, “A new antimalarial quassinoid from Simaba orinocensis” (J Nat Prod, 2004).
pIC50: −log10 of the molar value. Values after ≈ are worked out from the molar mass of the structure shown. Active and inactive are the calls of the source. No cut-off for these calls is given here.

Key:
HeLa [1] = experiment: Inhibition of protein synthesis in human HeLa cells at 2 uM by [35S]methionine metabolic labeling study; type: functional
[2] = Inhibition of protein biosynthesis in mouse Krebs cells assessed as firefly luciferase activity at 10 uM after 1 hr by translation assay relative to control; type: functional
Summary of the method: (§1)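 In vitro Krebs cell translation system read by firefly and renilla luciferase. Compounds at 10 or 2 µM; anisomycin 10 µM as reference and 0.5% DMSO as vehicle control. Values are average luciferase activity relative to control.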

Plasmodium falciparum [3] = experiment: Antimalarial activity against chloroquine-resistant Plasmodium falciparum W2 by LDH assay; type: functional, organism-based
Plasmodium falciparum [4] = experiment: Antimalarial activity against chloroquine-sensitive Plasmodium falciparum D6 by LDH assay; type: functional, organism-based
HeLa [5] = experiment: Inhibition of protein synthesis in human HeLa cells assessed as translation at 2 uM by [35S]methionine metabolic labeling study; type: functional; design: scale not given: the % may be the effect or the level left
[6] = Inhibition of protein biosynthesis in mouse Krebs cells assessed as renilla luciferase activity at 2 uM after 1 hr by translation assay relative to control; type: functional; summary of the method: as §1
HeLa [7] = experiment: Inhibition of translation in human HeLa cells at 10 uM by 35S-methionine metabolic labeling study; type: functional, cell-based
Leishmania donovani = experiment: Antileishmanial activity against Leishmania donovani promastigotes after 48 hrs by alamar blue assay; type: functional, organism-based
[8] = Inhibition of protein biosynthesis in mouse Krebs cells assessed as renilla luciferase activity at 10 uM after 1 hr by translation assay relative to control; type: functional; summary of the method: as §1
HeLa [9] = experiment: Inhibition of translation in human HeLa cells at 2 uM by 35S-methionine metabolic labeling study; type: functional, cell-based
[10] = Inhibition of protein biosynthesis in mouse Krebs cells assessed as firefly luciferase activity at 2 uM after 1 hr by translation assay relative to control; type: functional; summary of the method: as §1
Vero = experiment: Cytotoxicity against african green monkey kidney Vero cells; type: cell-based; conditions: Chlorocebus sabaeus
RAW264.7 [11] = experiment: Cytotoxicity against mouse RAW264.7 cells after 2 days by MTT assay; type: cell-based; conditions: RAW264.7, 48 h
Summary of the method: (§2)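 MTT viability assay, run on CHO-ICAM-1 cells and, separately, on RAW 264.7 cells. IC50 in µg/mL, mean ± SEM of three determinations.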

RAW264.7 [12] = experiment: Inhibition of iNOS production in LPS-activated mouse RAW264.7 cells after 20 hrs; type: functional, cell-based; conditions: RAW264.7, 20 h
Summary of the method: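 iNOS assay in RAW 264.7 cells, with L-NMMA, APDC and dexamethasone as reference inhibitors. IC50 in µg/mL, mean ± SEM of three determinations.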

[13] = Specific index, ratio of IC50 for mouse RAW264.7 to IC50 for iNOS production in mouse RAW264.7
Summary of the method: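 Index calculated as the MTT IC50 in RAW 264.7 cells divided by the iNOS IC50 in the same cells.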

[14] = Specific index, ratio of IC50 for human HL60 cells to MIC for LFA1/ICAM1; type: functional, HL-60
Summary of the method: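 Index calculated as XTT-assay IC50 (µg/mL) divided by the MIC from the LFA-1/ICAM-1-mediated aggregation primary screen (µg/mL). XTT IC50 values are given as mean ± SEM of three determinations.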

[15] = Specific index, ratio of IC50 for CHO cells to IC50 for LFA1/ICAM1
Summary of the method: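 Ratio of the MTT IC50 against CHO-ICAM-1 cells to the IC50 from the secondary LFA-1/ICAM-1-mediated adhesion assay, in which HL-60 cells adhere to CHO-ICAM-1 cells. IC50 values are in µg/mL, as mean ± SEM of three determinations.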

CHO = experiment: Cytotoxicity against CHO cells transfected with ICAM1 by MTT assay; type: cell-based; conditions: Cricetulus griseus; summary of the method: as §2
HL-60 = experiment: Cytotoxicity against human HL60 cells by XTT assay; type: cell-based
Summary of the method: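 XTT proliferation read-out combined with the primary assay for inhibitors of LFA-1/ICAM-1-mediated cell aggregation. IC50 in µg/mL, mean ± SEM of three determinations.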

[16] = biological target: Intercellular adhesion molecule (ICAM-1), Integrin alpha-L/beta-2 (Homo sapiens) (UniProt P20701+P05362+P05107); experiment: Inhibition of LFA1/ICAM1-mediated HL60 cell aggregation; type: cell-based; conditions: HL-60
Summary of the method: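 Primary screen for LFA-1/ICAM-1-mediated cell aggregation run together with an XTT cell-proliferation read-out. Aggregation potency is reported as a minimum inhibitory concentration in µg/mL.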

[17] = biological target: Intercellular adhesion molecule (ICAM-1), Integrin alpha-L/beta-2 (Homo sapiens, UniProt P05107+P05362+P20701); experiment: Inhibition of LFA1/ICAM1-mediated adhesion of HL60 cells to CHO-ICAM1 cells; type: cell-based, HL-60
Summary of the method: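 Secondary LFA-1/ICAM-1-mediated adhesion assay using HL-60 cells and CHO-ICAM-1 cells, with cytochalasin B as standard. IC50 in µg/mL, mean ± SEM of three determinations.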

KB = experiment: Cytotoxicity against human KB cells after 48 hrs by neutral red staining; type: functional, cell-based
Summary of the method: (§3)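 Human tumour lines: SK-MEL (malignant melanoma), KB (epidermal carcinoma), BT-549 (ductal carcinoma) and SK-OV-3 (ovary carcinoma). Compounds tested up to a maximum of 10 µg/mL, with doxorubicin as reference. IC50 given in µg/mL as mean ± SEM of three determinations.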

[18] = Selectivity index, ratio of IC50 for african green monkey (Cercopithecus aethiops) Vero cells to IC50 for chloroquine-resistant Plasmodium falciparum W2; type: toxicity, cell-based; conditions: read-out: Ratio IC50
[19] = Selectivity index, ratio of IC50 for african green monkey (Cercopithecus aethiops) Vero cells to IC50 for chloroquine-sensitive Plasmodium falciparum D6; type: toxicity, cell-based; conditions: read-out: Ratio IC50
BT-549 = experiment: Cytotoxicity against human BT549 cells after 48 hrs by neutral red staining; type: functional, cell-based; conditions: BT-549, 48 h; summary of the method: as §3
SK-OV-3 = experiment: Cytotoxicity against human SKOV3 cells after 48 hrs by neutral red staining; type: functional, cell-based; conditions: SK-OV-3, 48 h; summary of the method: as §3
SK-MEL = experiment: Cytotoxicity against human SK-MEL cells after 48 hrs by neutral red staining; type: functional, cell-based; summary of the method: as §3
HeLa [20] = experiment: Inhibition of protein synthesis in human HeLa cells assessed as translation at 10 uM by [35S]methionine metabolic labeling study; type: functional; design: scale not given: the % may be the effect or the level left
HeLa [21] = experiment: Inhibition of protein synthesis in human HeLa cells at 10 uM by [35S]methionine metabolic labeling study; type: functional

Chain of Intercellular adhesion molecule (ICAM-1), Integrin alpha-L/beta-2 (P20701 whole entry): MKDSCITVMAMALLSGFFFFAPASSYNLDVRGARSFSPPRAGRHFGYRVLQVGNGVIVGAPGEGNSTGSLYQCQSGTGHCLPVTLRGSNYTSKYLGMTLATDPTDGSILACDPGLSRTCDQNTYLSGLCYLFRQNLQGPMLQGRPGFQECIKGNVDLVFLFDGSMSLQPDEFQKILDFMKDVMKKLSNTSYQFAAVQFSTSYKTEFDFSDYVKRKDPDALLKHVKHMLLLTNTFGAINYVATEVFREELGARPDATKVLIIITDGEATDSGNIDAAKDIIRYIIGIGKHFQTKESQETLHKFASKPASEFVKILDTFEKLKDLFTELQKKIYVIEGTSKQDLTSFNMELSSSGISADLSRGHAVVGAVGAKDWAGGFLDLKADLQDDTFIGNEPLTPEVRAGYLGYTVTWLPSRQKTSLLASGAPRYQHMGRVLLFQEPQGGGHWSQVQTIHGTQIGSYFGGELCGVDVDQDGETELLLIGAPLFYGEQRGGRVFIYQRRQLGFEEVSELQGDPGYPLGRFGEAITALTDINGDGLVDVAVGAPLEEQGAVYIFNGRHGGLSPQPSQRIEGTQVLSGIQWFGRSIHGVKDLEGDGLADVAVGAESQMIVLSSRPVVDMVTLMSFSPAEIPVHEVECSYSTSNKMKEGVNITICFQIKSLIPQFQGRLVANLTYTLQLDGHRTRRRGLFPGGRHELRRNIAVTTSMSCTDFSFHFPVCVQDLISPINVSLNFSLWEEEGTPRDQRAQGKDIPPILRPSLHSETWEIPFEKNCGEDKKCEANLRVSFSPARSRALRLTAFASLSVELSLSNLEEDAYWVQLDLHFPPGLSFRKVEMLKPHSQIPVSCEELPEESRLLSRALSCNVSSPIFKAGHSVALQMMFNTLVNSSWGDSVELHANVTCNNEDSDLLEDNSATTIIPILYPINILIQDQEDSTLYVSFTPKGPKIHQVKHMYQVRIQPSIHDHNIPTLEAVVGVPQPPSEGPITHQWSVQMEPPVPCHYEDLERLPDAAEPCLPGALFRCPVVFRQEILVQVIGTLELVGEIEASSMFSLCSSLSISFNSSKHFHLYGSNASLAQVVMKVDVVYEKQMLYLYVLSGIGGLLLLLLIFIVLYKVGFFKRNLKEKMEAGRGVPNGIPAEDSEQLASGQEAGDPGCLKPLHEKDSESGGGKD
Chain of Intercellular adhesion molecule (ICAM-1), Integrin alpha-L/beta-2 (P05362 whole entry): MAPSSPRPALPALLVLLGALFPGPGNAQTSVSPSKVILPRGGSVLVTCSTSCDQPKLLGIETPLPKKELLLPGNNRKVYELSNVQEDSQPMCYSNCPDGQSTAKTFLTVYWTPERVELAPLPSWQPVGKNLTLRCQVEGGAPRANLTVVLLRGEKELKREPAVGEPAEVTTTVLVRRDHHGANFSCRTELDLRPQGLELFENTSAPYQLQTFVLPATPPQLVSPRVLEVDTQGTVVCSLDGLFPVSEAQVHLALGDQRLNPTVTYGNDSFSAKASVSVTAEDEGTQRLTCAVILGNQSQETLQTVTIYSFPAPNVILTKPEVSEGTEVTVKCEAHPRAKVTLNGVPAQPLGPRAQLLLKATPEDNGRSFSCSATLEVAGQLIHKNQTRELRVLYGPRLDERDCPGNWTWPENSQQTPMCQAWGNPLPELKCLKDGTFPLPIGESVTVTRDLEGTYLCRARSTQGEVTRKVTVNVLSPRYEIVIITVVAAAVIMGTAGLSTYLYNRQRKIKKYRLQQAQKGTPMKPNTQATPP
Chain of Intercellular adhesion molecule (ICAM-1), Integrin alpha-L/beta-2 (P05107 whole entry): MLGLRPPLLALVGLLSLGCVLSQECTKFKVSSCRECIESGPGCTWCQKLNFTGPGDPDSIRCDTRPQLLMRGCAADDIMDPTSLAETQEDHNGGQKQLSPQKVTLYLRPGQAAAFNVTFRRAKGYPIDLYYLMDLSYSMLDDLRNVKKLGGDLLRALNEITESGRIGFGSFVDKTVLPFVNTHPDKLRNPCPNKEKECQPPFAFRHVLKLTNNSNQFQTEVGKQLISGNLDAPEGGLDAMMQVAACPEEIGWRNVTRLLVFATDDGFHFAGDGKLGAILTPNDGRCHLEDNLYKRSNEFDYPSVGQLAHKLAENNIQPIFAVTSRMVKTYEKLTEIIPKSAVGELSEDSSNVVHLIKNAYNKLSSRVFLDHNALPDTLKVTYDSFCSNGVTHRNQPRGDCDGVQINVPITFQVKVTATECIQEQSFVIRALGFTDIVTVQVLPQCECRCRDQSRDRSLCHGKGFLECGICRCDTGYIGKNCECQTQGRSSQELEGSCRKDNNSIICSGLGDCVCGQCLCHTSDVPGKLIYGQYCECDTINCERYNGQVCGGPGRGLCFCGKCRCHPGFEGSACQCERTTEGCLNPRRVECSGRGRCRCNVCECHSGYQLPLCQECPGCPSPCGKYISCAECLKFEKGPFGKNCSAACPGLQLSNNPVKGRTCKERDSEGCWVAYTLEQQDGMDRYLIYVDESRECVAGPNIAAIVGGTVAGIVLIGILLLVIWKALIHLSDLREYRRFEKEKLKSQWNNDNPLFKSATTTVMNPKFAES

CC[C@@H](C)C(=O)O[C@H]1C(=O)O[C@@H]2C[C@H]3C(C)=C[C@H](OC(C)=O)[C@@H](OC(C)=O)[C@]3(C)[C@H]3[C@@H](O)[C@@H](OC(C)=O)[C@]4(C)OC[C@]32[C@@H]14
inhibition at 2 µM (HeLa [1]): 0% | Activity [2]: 1.02 | IC50 (Plasmodium falciparum [3]): > 4.76 µg/mL | IC50 (Plasmodium falciparum [4]): > 4.76 µg/mL | Activity (HeLa [5]): 100% | Activity [6]: 1.14 | Activity (HeLa [7]): inactive | IC50 (Leishmania donovani): > 50 µg/mL | IC90 (Leishmania donovani): > 50 µg/mL | Activity [8]: 1.03 | Activity (HeLa [9]): inactive | Activity [10]: 0.87 | IC50 (Vero): 10 µg/mL (≈ 16.5 µM)

N.S=C(S)N1CCCC1 [PYRROLIDINE DITHIOCARBAMIC ACID, AMMONIUM SALT]
IC50 (RAW264.7 [11]): < 0.4 µg/mL | IC50 (RAW264.7 [12]): 21 µg/mL | Ratio [13]: <0.02

N=C(N)c1ccc(OCCCCCOc2ccc(C(=N)N)cc2)cc1 [PENTAMIDINE]
IC50 (Leishmania donovani): 1.6 µg/mL (≈ 4.7 µM) | IC90 (Leishmania donovani): 3.5 µg/mL (≈ 10.3 µM)

C=C1[C@@H](C)[C@H]2[C@H](Cc3ccccc3)NC(=O)[C@]23OC(=O)/C=C/[C@H](O)CCC[C@@H](C)C/C=C/[C@H]3[C@@H]1O [CYTOCHALASIN B]
Ratio [14]: 17.2 | Ratio [15]: 0.04 | IC50 (RAW264.7 [11]): 6.5 µg/mL (≈ 13.6 µM) | IC50 (CHO): 0.26 µg/mL (≈ 0.542 µM) | IC50 (HL-60): 40 µg/mL (≈ 83.4 µM) | IC50 (RAW264.7 [12]): 5.6 µg/mL (≈ 11.7 µM) | MIC [16]: 2.3 µg/mL (≈ 4.8 µM) | Ratio [13]: 1.1 | pIC50 [17]: 4.83

CC[C@@H](C)C(=O)O[C@H]1C(=O)O[C@@H]2C[C@H]3C(C)=C[C@H](O)[C@@H](O)[C@]3(C)[C@H]3[C@@H](O)[C@@H](O)[C@]4(C)OC[C@]32[C@@H]14
inhibition at 2 µM (HeLa [1]): 96.5% | Ratio [14]: 2.7 | IC50 (RAW264.7 [11]): 4.2 µg/mL (≈ 8.74 µM) | IC50 (KB): 1.9 µg/mL (≈ 3.95 µM) | selectivity ratio [18]: 1180 | selectivity ratio [19]: 3060 | Activity [2]: 0.05 | IC50 (Plasmodium falciparum [3]): 0.00853 µg/mL (≈ 0.0178 µM) | IC50 (Plasmodium falciparum [4]): 0.00327 µg/mL (≈ 0.0068 µM) | Activity (HeLa [5]): 3.5% | Activity [6]: 0.57 | IC50 (CHO): 2.5 µg/mL (≈ 5.2 µM) | Activity (HeLa [7]): Active | IC50 (Leishmania donovani): 25 µg/mL (≈ 52 µM) | IC90 (Leishmania donovani): > 50 µg/mL | Activity [8]: 0.09 | IC50 (HL-60): 0.7 µg/mL (≈ 1.46 µM) | IC50 (BT-549): 1.7 µg/mL (≈ 3.54 µM) | IC50 (SK-OV-3): 0.8 µg/mL (≈ 1.66 µM) | IC50 (RAW264.7 [12]): 6.5 µg/mL (≈ 13.5 µM) | MIC [16]: 0.26 µg/mL (≈ 0.541 µM) | Ratio [13]: 0.6 | Activity [10]: 0.35 | pIC50 [17]: < 4.28 | IC50 (Vero): 10 µg/mL (≈ 20.8 µM) | IC50 (SK-MEL): 1.9 µg/mL (≈ 3.95 µM)

COc1ccc(C[C@H]2NC[C@H](O)[C@H]2OC(C)=O)cc1 [ANISOMYCIN]
Activity [2]: <0.01 | Activity (HeLa [7]): Active | Activity (HeLa [20]): 0% | Activity [8]: <0.01 | inhibition at 10 µM (HeLa [21]): 98.5%
